One data set deals with CT26. In words: Antiproliferative activity against mouse CT26 cells after 72 hrs by MTT assay. To be noted: CT26, 72 h. Format: functional, cell-based. In outline: (§1)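 Cells seeded at 5 × 10^3 per well and cultured 24 h before compound addition at varied concentrations, then grown a further 72 h; 0.5% DMSO as solvent control. MTT (5mg/ml solution) added for 4 h, formazan dissolved in DMSO, absorbance read at 570nm. Each treatment in triplicate; Mean ± SD.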

A further data set concerns HT-29. The experiment in a line: Antiproliferative activity against human HT-29 cells after 72 hrs by MTT assay. In kind it is functional, cell-based. To be noted: HT-29, 72 h. In outline:
as §1

The test system of the next data set is U-251. The experiment in a line: Antiproliferative activity against human U251 cells after 72 hrs by MTT assay. To be noted: U-251, 72 h. Format: functional, cell-based. The method, boiled down:
as §1

A further data set concerns PC-3. The experiment in a line: Antiproliferative activity against human PC3 cells after 72 hrs by MTT assay. To be noted: PC-3, 72 h. In kind it is functional, cell-based. In outline: as §1
In general terms: Formazan colour is commonly taken as a measure of viable cells.

Another data set concerns HepG2. In words: Antiproliferative activity against human HepG2 cells after 72 hrs by MTT assay. Format: functional, cell-based. To be noted: HepG2, 72 h. The method, boiled down: as §1
Data set [1] can be described thus: Aqueous solubility of the compound in water at 2 mg after 24 hrs by HPLC analysis. Format: physicochemical. The method, boiled down:
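Aqueous solubility measured by HPLC against calibration standards at 15–125 µg/mL. Values are the mean of at least three determinations ± SD.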

Converted amounts (≈) assume the structure as drawn.

The IC50 is the point on the concentration scale where inhibition reaches its midpoint. A high value points to lower potency. As for `Cn1cccc1/C=C/C(=O)c1cc2c(o1)C(=O)c1ccccc1C2=O`, the IC50 was 2.48 µM with CT26; 0.87 µM with HT-29; 1.5 µM in the data set with U-251; > 10 µM in the data set on PC-3; > 10 µM in the data set on HepG2.
By solubility is commonly meant the dissolved amount per volume that the medium holds. Lower therefore signals little dissolved substance. Regarding `O=C1CCN(C(=O)c2cc3c(o2)C(=O)c2ccccc2C3=O)CC1`, the IC50 is 0.61 µM with CT26; 1.13 µM in the data set on HT-29; 0.58 µM with U-251; > 10 µM in the data set with PC-3; 2.5 µM in the data set on HepG2. This compound also yielded a solubility at 24 h in data set [1] of 118 µM (≈ 38.1 µg/mL).
For `COc1ccc(C2CCN(C(=O)c3cc4c(o3)C(=O)c3ccccc3C4=O)CC2)cc1`, the IC50 in the data set with HT-29 was > 10 µM; in the data set with U-251 it was > 10 µM; in the data set with PC-3, 9.64 µM; with HepG2, > 10 µM.
As for `O=C(NCCN1CCCC1)c1cc2c(o1)C(=O)c1ccccc1C2=O`, the IC50 in the data set on CT26 is 0.2 µM; with HT-29 it was 0.3 µM; in the data set on U-251, 0.9 µM; with PC-3, 4.45 µM; in the data set with HepG2 it was 1.75 µM.
For the compound `O=C1c2ccccc2C(=O)c2oc(C(=O)N3CCCCC3)cc21`, the IC50 is 0.95 µM with CT26; 1.57 µM in the data set with HT-29; 2.16 µM in the data set with U-251; > 10 µM in the data set with PC-3; > 10 µM in the data set on HepG2.
With `O=C(NCCN1CCOCC1)c1cc2c(o1)C(=O)c1ccccc1C2=O`, the IC50 with CT26 was 0.05 µM; in the data set with HT-29, 0.37 µM; with U-251 it was 1.63 µM; in the data set with PC-3, 7.19 µM; in the data set on HepG2 it was > 10 µM. Moreover, the solubility at 24 h in data set [1] was < 70.6 µM.
For the compound `CN1CCN(C(=O)c2cc3c(o2)C(=O)c2ccccc2C3=O)CC1`, the IC50 in the data set with CT26 came out at 0.26 µM; in the data set on HT-29, 0.39 µM; in the data set with U-251, 1.37 µM; with PC-3, 4.58 µM; in the data set on HepG2, 5.27 µM. In data set [1], this compound yielded a solubility at 24 h of 337 µM (≈ 109 µg/mL).
As for `O=C1c2ccccc2C(=O)c2oc(C(=O)N3CCC(c4ccc(F)cc4)CC3)cc21`, the IC50 in the data set on HT-29, in the data set on U-251, in the data set with PC-3 and with HepG2 was > 10 µM throughout.
For the compound `CC(=O)c1cc2c(o1)C(=O)c1ccccc1C2=O` [NAPABUCASIN], the IC50 in the data set on CT26 amounted to 2.5 µM; in the data set on HT-29, 1.6 µM; in the data set with U-251 it was 2.6 µM; in the data set on PC-3 it was 5.25 µM; in the data set on HepG2 it was 6.6 µM. For the same compound, the solubility at 24 h in data set [1] was < 62.5 µM.
Turning to `COC(=O)CC1CCN(C(=O)c2cc3c(o2)C(=O)c2ccccc2C3=O)CC1`, the IC50 with HT-29 is > 10 µM; in the data set on U-251, 5.92 µM; in the data set on PC-3, > 10 µM; in the data set with HepG2, 9.66 µM.
Consider `O=C1c2ccccc2C(=O)c2oc(C(=O)N3CCSCC3)cc21`, for which the IC50 with CT26 turned out to be 1.35 µM; in the data set with HT-29 it was 1.65 µM; in the data set on U-251 it was 3.1 µM; with PC-3 it was 5.83 µM; with HepG2, 9.63 µM. Besides, the solubility at 24 h in data set [1] was < 76.5 µM.
`O=C(NC12CC3CC(CC(C3)C1)C2)c1cc2c(o1)C(=O)c1ccccc1C2=O`: the IC50 in the data set with HT-29, in the data set on U-251, in the data set with PC-3 and in the data set on HepG2 was > 10 µM throughout.
As for `COc1ccc(CCNC(=O)c2cc3c(o2)C(=O)c2ccccc2C3=O)cc1`, the IC50 was > 10 µM in the data set on HT-29, 6.32 µM in the data set with U-251, > 10 µM in the data set on PC-3 and > 10 µM with HepG2.
In the case of `O=C1c2ccccc2C(=O)c2oc(C(=O)N3CCOCC3)cc21`, the IC50 with CT26 turned out to be 0.57 µM; in the data set on HT-29, 0.86 µM; in the data set with U-251, 2.19 µM; with PC-3 it was 6.84 µM; with HepG2, 7.3 µM. The solubility at 24 h in data set [1] was 162 µM (≈ 50.5 µg/mL).
On to `O=C(NCCc1ccccc1)c1cc2c(o1)C(=O)c1ccccc1C2=O`, for which the IC50 in the data set with HT-29, with U-251, in the data set on PC-3 and in the data set on HepG2 was > 10 µM each time.
Take `O=C(/C=C/c1ccccc1)c1cc2c(o1)C(=O)c1ccccc1C2=O`: the IC50 in the data set on CT26, in the data set on HT-29, in the data set with U-251, with PC-3 and with HepG2 was > 10 µM each time.
As to `CC1(C)CCC(NC(=O)c2cc3c(o2)C(=O)c2ccccc2C3=O)CC1`, the IC50 in the data set on HT-29 was > 10 µM; in the data set with U-251, 2.65 µM; in the data set with PC-3 it was > 10 µM; with HepG2 it was 11.2 µM.
Regarding `O=C(/C=C/c1cccs1)c1cc2c(o1)C(=O)c1ccccc1C2=O`, the IC50 is > 10 µM with CT26; 1.52 µM in the data set with HT-29; 2.2 µM in the data set on U-251; > 10 µM with PC-3; > 10 µM in the data set on HepG2.
Take `O=C(/C=C/c1ccc(-c2ccccc2)cc1)c1cc2c(o1)C(=O)c1ccccc1C2=O`: the IC50 with CT26, in the data set with HT-29, in the data set on U-251, in the data set on PC-3 and in the data set with HepG2 was > 10 µM each time.
Turning to `O=C(NC1CCCCC1)c1cc2c(o1)C(=O)c1ccccc1C2=O`, the IC50 was > 10 µM in the data set with HT-29, 3.02 µM in the data set with U-251, > 10 µM in the data set on PC-3 and > 10 µM in the data set on HepG2.
Regarding `CCN1CCN(C(=O)c2cc3c(o2)C(=O)c2ccccc2C3=O)CC1`, the half-maximal inhibitory concentration (IC50) is 0.59 µM with CT26; 0.21 µM in the data set with HT-29; 0.87 µM in the data set with U-251; 2.06 µM in the data set on PC-3; > 10 µM in the data set on HepG2. In addition, in data set [1], the solubility at 24 h was determined as 241 µM (≈ 81.5 µg/mL).
As for `O=C1c2ccccc2C(=O)c2oc(C(=O)N3CCCC3)cc21`, the IC50 was 0.58 µM in the data set on CT26; 1.08 µM in the data set with HT-29; 2.18 µM in the data set with U-251; 9.65 µM with PC-3; > 10 µM in the data set with HepG2.
As to `O=C1c2ccccc2C(=O)c2oc(C(=O)N3CCN(c4cccc(C(F)(F)F)c4)CC3)cc21`, the half-inhibitory concentration (IC50) in the data set with HT-29, in the data set with U-251, with PC-3 and in the data set on HepG2 was > 10 µM throughout.
As to `O=C1c2ccccc2C(=O)c2oc(C(=O)N3CCC(c4cccc(Cl)c4)CC3)cc21`, the IC50 with HT-29, with U-251, in the data set with PC-3 and with HepG2 was > 10 µM each time.
Turning to `O=C(NCCc1ccc(Cl)cc1)c1cc2c(o1)C(=O)c1ccccc1C2=O`, the half-inhibitory concentration (IC50) was > 10 µM with HT-29, 3.36 µM with U-251, > 10 µM in the data set on PC-3 and > 10 µM in the data set on HepG2.

The record behind these values is ChEMBL document CHEMBL4382247, “A novel series of napabucasin derivatives as orally active inhibitors of signal transducer and activator of transcription 3 (STAT3)” (Eur J Med Chem, 2019).
